hERG protect = compounds protecting human hERG from proarrhythmic drug block; Q12809; CHO-hERG, FluxOR thallium flux, dofetilide IC70 present; activation (rescue from dofetilide block), less the hit threshold, % at 10 µM; 310,000 compounds, 0.51% hits; AID 1511;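 active = activation above the mean of controls blocked by dofetilide plus 5 SD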;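 also: thallium influx through hERG after potassium depolarization seen as dye fluorescence rise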
KCC2 mod = modulators of human KCC2 chloride dependent transport; Q9H2X9; KCC2 cells, thallium flux FluoZin-2 fluorescence; B-score of Tl+ flux slope (higher = more flux/activation; lower = inhibition) at 10 µM; 190,000 compounds, 2.2% hits;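 active = thallium flux slope and its plate-corrected score both differing from the plate sample mean at a set confidence after two filtering rounds, in either direction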;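 also: slope of fluorescence scaled to starting intensity during 10 to 20 s after thallium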
KCNQ1 block = blocks the human KCNQ1 potassium channel; AID 2642; P51787; B-score at 10 µM; CHO-K1 KCNQ1, FluxOR thallium flux fluorescence; stronger effect = higher value; 310,000 compounds, 1.3% hits;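 active = compounds whose thallium flux B-score, printed positive for inhibition, exceeds three library SD while starting fluorescence stays within three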;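 also: channel opened by potassium depolarization with thallium stimulus after 20 min compound exposure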
KCNK3 inh = human KCNK3 channel inhibition, primary screen; AID 602410; CHO-KCNK3 thallium flux, FluxOR fluorescence; stronger effect = lower value; B-score at 10 µM; 340,000 compounds, 0.84% hits;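 active = B-score under library mean minus 4 SD, starting fluorescence ratio at most library mean plus 5 SD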;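 also: more negative B-score means stronger inhibition of thallium flux through KCNK3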
KCNK9 inh = blocks the human KCNK9 two-pore domain potassium channel; 310,000 compounds, 1.2% hits; Q9NPC2; HEK293 KCNK9, FluxOR thallium flux fluorescence; stronger effect = lower value; AID 488922; B-score at 10 µM;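 active = ratio B-score over 3 SD below the library mean, with starting fluorescence within 5 SD of its mean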;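 also: negative B-score means less thallium flux so channel inhibition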
KCNQ1 pot = human KCNQ1 channel potentiation or activation; P51787; CHO-K1 KCNQ1, thallium flux FluxOR fluorescence; stronger effect = higher value; B-score at 10 µM; 310,000 compounds, 0.35% hits;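 active = fluorescence ratio B-score, a plate-corrected score, at least three library SD, with initial intensity B-score within 5 SD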
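Assay system: CHO-K1 cells stably expressing KCNQ1; Medium: assay buffer with matched DMSO; Also added: K+/Tl+ depolarizing stimulus; Dosing: single dose; Timing: dye 90 min, compound 20 min, room temperature; Measured by: kinetic FluxOR thallium fluorescence, 10-s 1-Hz baseline, 110-s post-stimulus read; Read-out: peak-minus-minimum fluorescence over initial fluorescence, negative-control normalized, B-scored.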
KCNQ1 block val = human KCNQ1 channel inhibition, validation assay; inhibition, % at 10 µM; KCNQ1 cell line, FluxOR thallium flux fluorescence; AID 588353; shares compounds with KCNQ1 block; 1,600 compounds, 93% hits;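 active = primary screen active, with duplicate mean exceeding buffer control mean plus 3 SD of buffer wells, cut at about 28% in these data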;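 also: 0% = buffer control ratio and 100% = XE991 inhibitor control ratio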
CHO KCNQ1 ctr = activity in parental CHO cells lacking KCNQ1; 1,600 compounds, 21% hits; fluorescence ratio (Tl flux) at 10 µM; shares compounds with KCNQ1 block; parental CHO-K1, FluxOR thallium flux fluorescence ratio; stronger effect = lower value; zero means no signal rise above baseline;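 active = mean of duplicate thallium-flux fluorescence ratios in parental host cells more than 5 SD below the buffer control mean, cut at about 0.38 in these data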;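 also: ratio is peak minus minimum fluorescence divided by baseline fluorescence; actives read low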
KCNQ1 APC inh = human KCNQ1 inhibition validated by electrophysiology; shares compounds with KCNQ1 block; KCNQ1-CHO cells, automated patch clamp current; calls only at 10 µM; 490 compounds, 20% hits; AID 624120;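 active = KCNQ1 current drop exceeding 3 SD of negative control wells, seen in both duplicate runs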;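 also: steady state current during a 2 s step from -80 to +40 mV; negative values mean current inhibition and positive values mean potentiation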
KCNQ2 spec = selectivity of KCNQ1 inhibitors: inhibition of rat KCNQ2 channel | shares compounds with KCNQ1 block | KCNQ2 cells, FluxOR thallium flux fluorescence | inhibition, % at 10 µM | 1,600 compounds, 71% hits;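 active = mean percent inhibition of the KCNQ2 thallium signal more than 5 SD above the buffer-only control wells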;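 also: KCNQ2 expressed in CHO cells; 0% = buffer control wells and 100% = XE-991 inhibitor control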
KCNQ1-KCNE1 inh = selectivity of KCNQ1 inhibitors: inhibition of human KCNQ1/KCNE1 channel; shares compounds with KCNQ1 block; KCNQ1/KCNE1 cells, FluxOR thallium flux fluorescence; 1,600 compounds, 77% hits; inhibition, % at 10 µM;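 active = mean percent inhibition of duplicate wells above the buffer-only control mean plus 3 SD of those controls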;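 also: 0% = buffer only wells and 100% = XE-991 inhibitor control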
* = called active by the depositor. Compounds with a hit are over-represented: about 4.1% of the library has one in this group of screens.

For CCOc1ccc(NC(=O)CSc2nnnn2C2CCCC2)cc1 the results were hERG protect -11.1, KCNQ1 block inactive, KCNK3 inh inactive, KCNK9 inh inactive and KCNQ1 pot inactive.
For CCCCN1C(=O)/C(=C2/Sc3ccc(OC)cc3N2CC)SC1=S the results were hERG protect -0.8, KCNQ1 block inactive, KCNK3 inh inactive, KCNK9 inh inactive and KCNQ1 pot inactive.
For O=C1CC(NS(=O)(=O)c2cc(F)ccc2F)CN1c1ccc2c(c1)OCCO2 (stereo not given) the results were hERG protect -8.3, KCNQ1 block inactive, KCNK3 inh inactive, KCNK9 inh inactive and KCNQ1 pot inactive.
For CC(C)NC(=O)c1nn2c(C(F)(F)F)cc(-c3ccco3)nc2c1Cl the results were hERG protect -11.7, KCC2 mod -0.273, KCNQ1 block inactive, KCNK3 inh inactive, KCNK9 inh inactive and KCNQ1 pot inactive.
For CN(c1ccccc1)S(=O)(=O)c1ccc(C(=O)NNC(=O)c2ccccc2F)cc1 the results were KCNK3 inh inactive.
`O=C(COC(=O)c1ccco1)Nc1nnc(-c2ccccc2)o1` gave hERG protect -13.0, KCNQ1 block inactive, KCNK3 inh inactive, KCNK9 inh inactive and KCNQ1 pot inactive.
For CCOc1ccc(NC(=S)Nc2ccc3nsnc3c2)cc1 the results were hERG protect -2.0, KCC2 mod 0.719, KCNQ1 block 6*, KCNK3 inh inactive, KCNK9 inh inactive, KCNQ1 pot inactive, KCNQ1 block val 82.0*, CHO KCNQ1 ctr 0.493, KCNQ2 spec 69.7%* and KCNQ1-KCNE1 inh 48.5%*.
For NCC12CC3CC(C1)CC(c1ccc(Br)cc1)(C3)C2 the results were hERG protect -16.7, KCNQ1 block 6*, KCNK3 inh inactive, KCNK9 inh inactive, KCNQ1 pot inactive, KCNQ1 block val 66.0*, CHO KCNQ1 ctr 0.43, KCNQ2 spec inactive and KCNQ1-KCNE1 inh 124.0%*.
Cc1cc(NC2CCCCC2)nc(NCc2ccccc2)n1 was read as hERG protect -36.2, KCC2 mod -0.707, KCNQ1 block 14*, KCNK3 inh inactive, KCNK9 inh inactive, KCNQ1 pot inactive, KCNQ1 block val 182.5*, CHO KCNQ1 ctr 0.317*, KCNQ2 spec 120.3%* and KCNQ1-KCNE1 inh 168.5%*.
Screening Cc1cccc(NC(=S)N2CCC(NC(=O)C3CCCCC3)CC2)c1 returned hERG protect -5.5, KCNQ1 block inactive, KCNK3 inh inactive, KCNK9 inh inactive and KCNQ1 pot inactive.
For Cn1c(=O)c2c(SCC(=O)NC3CCCC3)nc(CC(C)(C)C)nc2n(C)c1=O the results were hERG protect -6.2, KCNQ1 block inactive, KCNK3 inh inactive, KCNK9 inh inactive and KCNQ1 pot inactive.
`CCOC(=O)c1cc(C#N)c(Oc2ccc(F)cc2)nc1-c1ccccc1` gave hERG protect -11.5, KCNQ1 block 9*, KCNK3 inh inactive, KCNK9 inh inactive, KCNQ1 pot inactive, KCNQ1 block val 70.5*, CHO KCNQ1 ctr 0.38*, KCNQ2 spec 76.3%* and KCNQ1-KCNE1 inh 104.5%*.
FC(F)(F)c1cccc(CNC(=S)Nc2ccccc2)c1 was read as hERG protect -12.6, KCC2 mod 0.632, KCNQ1 block 8*, KCNK3 inh inactive, KCNK9 inh inactive, KCNQ1 pot inactive, KCNQ1 block val 46.0*, CHO KCNQ1 ctr 0.491, KCNQ2 spec 82.0%* and KCNQ1-KCNE1 inh inactive.
`CC(=O)Nc1cccc(NC(=S)Nc2ccc(F)c(Cl)c2)c1` gave hERG protect -30.2, KCC2 mod -0.496, KCNQ1 block 8*, KCNK3 inh inactive, KCNK9 inh inactive, KCNQ1 pot inactive, KCNQ1 block val 61.0*, CHO KCNQ1 ctr 0.449, KCNQ2 spec inactive and KCNQ1-KCNE1 inh inactive.
Screening CC(C)(C)c1ccc(S(=O)(=O)/N=C2\C=C(NS(=O)(=O)c3ccccc3)C(=O)c3ccccc32)cc1 returned hERG protect -25.3, KCNQ1 block 8*, KCNK3 inh inactive, KCNK9 inh -7*, KCNQ1 pot inactive, KCNQ1 block val 69.5*, CHO KCNQ1 ctr 0.445, KCNQ2 spec 77.3%* and KCNQ1-KCNE1 inh 141.5%*.
`O=C(CN1CCOCC1)Nc1ccc(Oc2ccc(NC(=O)CN3CCOCC3)cc2)cc1` gave hERG protect -13.2, KCC2 mod 0.868, KCNQ1 block inactive, KCNK3 inh inactive, KCNK9 inh inactive and KCNQ1 pot inactive.
`Cc1ccc(/C=C2\SC(=S)N(CCCC(=O)Nc3ccc(O)cc3)C2=O)cc1` gave hERG protect -11.4, KCC2 mod 0.764, KCNQ1 block inactive, KCNK3 inh inactive, KCNK9 inh inactive and KCNQ1 pot inactive.
For Cc1ccsc1C(=O)N1CCCC(N2CCN(c3cccc(Cl)c3)CC2)C1 (stereo not given) the results were hERG protect -9.2, KCNQ1 block inactive, KCNK3 inh inactive, KCNK9 inh inactive and KCNQ1 pot inactive.
For Cc1csc2c(N3CCN(C(=S)Nc4ccc(C(F)(F)F)cc4)CC3)ncnc12 the results were hERG protect -8.8, KCC2 mod -0.925, KCNQ1 block 12*, KCNK3 inh inactive, KCNK9 inh inactive, KCNQ1 pot inactive, KCNQ1 block val 82.5*, CHO KCNQ1 ctr 0.539, KCNQ2 spec inactive and KCNQ1-KCNE1 inh 178.0%*.
Screening Cc1cc(S(=O)(=O)N2CCN(c3c(C)cccc3C)CC2)ccc1F returned hERG protect -6.8, KCC2 mod -0.332, KCNQ1 block 8*, KCNK3 inh inactive, KCNK9 inh inactive, KCNQ1 pot inactive, KCNQ1 block val 103.0*, CHO KCNQ1 ctr 0.388, KCNQ1 APC inh inactive, KCNQ2 spec 81.0%* and KCNQ1-KCNE1 inh 136.0%*.

High-throughput results: PubChem, several laboratories
